Data reported in ChEMBL document CHEMBL1275556, “High prevalence of plasmid-mediated quinolone resistance genes qnr and aac(6')-Ib-cr in clinical isolates of Enterobacteriaceae from nine teaching hospitals in China” (2008).
Converted amounts (≈) assume the structure as drawn.

Columns and labels:
Escherichia coli [1] = test: Antimicrobial activity against aac(6')-Ib-cr-negative Escherichia coli PU12T harboring wild-type GyrA, GyrB, ParC and qnrS genes by agar dilution method; format: functional
Method in brief: (§1)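 MICs were determined by the CLSI agar dilution method (M7-A7) and interpreted against CLSI M100-S17 breakpoints.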

Citrobacter freundii [2] = test: Antimicrobial activity against aac(6')-Ib-cr-positive Citrobacter freundii PU55 harboring GyrA T83I, ParC S80I mutant, wild-type GyrB, qnrA genes by agar dilution method; format: functional; method in brief: as §1
Citrobacter freundii [3] = test: Antimicrobial activity against aac(6')-Ib-cr-positive Citrobacter freundii PU55T harboring wild-type GyrA, ParC, GyrB and qnrA genes by agar dilution method
Enterobacter cloacae [4] = test: Antimicrobial activity against aac(6')-Ib-cr-negative Enterobacter cloacae SH39 harboring GyrA S83I, ParC S80I mutant, wild-type GyrB and qnrA genes by agar dilution method; format: functional
Enterobacter cloacae [5] = test: Antimicrobial activity against aac(6')-Ib-cr-negative Enterobacter cloacae SH39T harboring qnrA gene by agar dilution method; format: functional
Klebsiella pneumoniae [6] = test: Antimicrobial activity against aac(6')-Ib-cr-negative Klebsiella pneumoniae SY22 harboring GyrA S83I, ParC S80I mutant, wild-type GyrB and qnrS genes by agar dilution method; format: functional; method in brief: as §1
Klebsiella pneumoniae [7] = test: Antimicrobial activity against aac(6')-Ib-cr-negative Klebsiella pneumoniae SY22T harboring qnrS gene by agar dilution method; format: functional; method in brief: as §1
Klebsiella pneumoniae [8] = test: Antimicrobial activity against aac(6')-Ib-cr-positive Klebsiella pneumoniae SY26 harboring GyrA S83I, ParC S80I mutant, wild-type GyrB and qnrB genes by agar dilution method; format: functional
Method in brief: (§2)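 MICs were determined on clinical isolates by CLSI agar dilution (M7-A7) and interpreted against CLSI M100-S17 breakpoints.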

Klebsiella pneumoniae [9] = test: Antimicrobial activity against aac(6')-Ib-cr-positive Klebsiella pneumoniae SY26T harboring wild-type GyrA, ParC, GyrB and qnrB genes by agar dilution method; format: functional
Method in brief: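 Transconjugants were made by conjugating a qnr/aac(6')-Ib-cr donor with azide-resistant E. coli J53. MICs were read by CLSI agar dilution (M7-A7) and interpreted per M100-S17.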

Citrobacter freundii [10] = test: Antimicrobial activity against aac(6')-Ib-cr-positive Citrobacter freundii TJ15 harboring GyrA T83I, ParC S80I mutant, wild-type GyrB, qnrB genes by agar dilution method; format: functional; method in brief: as §1
Citrobacter freundii [11] = test: Antimicrobial activity against aac(6')-Ib-cr-positive Citrobacter freundii TJ15T harboring wild-type GyrA, ParC, GyrB genes by agar dilution method; format: functional; method in brief: as §1
Enterobacter cloacae [12] = test: Antimicrobial activity against aac(6')-Ib-cr-negative Enterobacter cloacae WH42 harboring wild-type GyrA, ParC, GyrB and qnrA genes by agar dilution method; format: functional
Enterobacter cloacae [13] = test: Antimicrobial activity against aac(6')-Ib-cr-negative Enterobacter cloacae WH42T harboring qnrA gene by agar dilution method; format: functional
Klebsiella pneumoniae [14] = test: Antimicrobial activity against aac(6')-Ib-cr-positive Klebsiella pneumoniae WH99 harboring wild-type GyrA, ParC, GyrB and qnrB genes by agar dilution method; format: functional; method in brief: as §2
Klebsiella pneumoniae [15] = test: Antimicrobial activity against aac(6')-Ib-cr-positive Klebsiella pneumoniae WH99T harboring qnrB gene by agar dilution method; format: functional
Method in brief: (§3)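 Transconjugants were made by conjugating a qnr/aac(6')-Ib-cr donor with azide-resistant E. coli J53. Selection used Trypticase soy agar with sodium azide 150 µg/ml and sulfamethoxazole 180 µg/ml. […] MICs were read by CLSI agar dilution (M7-A7) and interpreted per M100-S17.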

Escherichia coli [16] = test: Antimicrobial activity against Escherichia coli J53 harboring wild-type GyrA, ParC, GyrB genes by agar dilution method
Escherichia coli [17] = test: Antimicrobial activity against aac(6')-Ib-cr-negative Escherichia coli PU12 harboring GyrA S83L mutant, wild-type GyrB, ParC and qnrS genes by agar dilution method; format: functional; method in brief: as §1
Escherichia coli [18] = test: Antimicrobial activity against aac(6')-Ib-cr-positive Escherichia coli FJ3 harboring GyrA S83L, ParC S80R mutant, wild-type GyrB and qnrB genes by agar dilution method; format: functional; method in brief: as §1
Escherichia coli [19] = test: Antimicrobial activity against aac(6')-Ib-cr-positive Escherichia coli FJ3T harboring wild-type GyrA, ParC, GyrB and qnrB genes by agar dilution method
Enterobacter cloacae [20] = test: Antimicrobial activity against aac(6')-Ib-cr-negative Enterobacter cloacae FJ61 harboring GyrA S83I, GyrA D87A, ParC S80I mutant, wild-type GyrB and qnrS genes by agar dilution method; format: functional
Enterobacter cloacae [21] = test: Antimicrobial activity against aac(6')-Ib-cr-negative Enterobacter cloacae FJ61T harboring qnrS gene by agar dilution method; format: functional
Enterobacter cloacae [22] = test: Antimicrobial activity against aac(6')-Ib-cr-positive Enterobacter cloacae FJ63 harboring GyrA S83I, GyrA D87A, ParC S80I mutant, wild-type GyrB and qnrS genes by agar dilution method; format: functional
Enterobacter cloacae [23] = test: Antimicrobial activity against aac(6')-Ib-cr-positive Enterobacter cloacae FJ63T harboring qnrS gene by agar dilution method; format: functional
Enterobacter cloacae [24] = test: Antimicrobial activity against aac(6')-Ib-cr-negative Enterobacter cloacae FJ67 harboring […] and qnrS genes by agar dilution method; format: functional
Enterobacter cloacae [25] = test: Antimicrobial activity against aac(6')-Ib-cr-negative Enterobacter cloacae FJ67T harboring qnrS gene by agar dilution method; format: functional
Klebsiella pneumoniae [26] = test: Antimicrobial activity against aac(6')-Ib-cr-positive Klebsiella pneumoniae GZ40 harboring GyrA S83I, ParC S80I mutant, wild-type GyrB and qnrB genes by agar dilution method; format: functional; method in brief: as §1
Klebsiella pneumoniae [27] = test: Antimicrobial activity against aac(6')-Ib-cr-positive Klebsiella pneumoniae GZ40T harboring qnrB gene by agar dilution method
Enterobacter cloacae [28] = test: Antimicrobial activity against aac(6')-Ib-cr-negative Enterobacter cloacae GZ47 harboring qnrB and qnrS genes by agar dilution method; format: functional
Enterobacter cloacae [29] = test: Antimicrobial activity against aac(6')-Ib-cr-negative Enterobacter cloacae GZ47T harboring qnrB gene by agar dilution method; format: functional
Enterobacter cloacae [30] = test: Antimicrobial activity against aac(6')-Ib-cr-negative Enterobacter cloacae GZ51 harboring qnrA gene by agar dilution method; format: functional
Enterobacter cloacae [31] = test: Antimicrobial activity against aac(6')-Ib-cr-negative Enterobacter cloacae GZ51T harboring qnrA gene by agar dilution method; format: functional
Citrobacter freundii [32] = test: Antimicrobial activity against aac(6')-Ib-cr-positive Citrobacter freundii JN1 harboring GyrA T83I, ParC S80I mutant, wild-type GyrB and qnrA genes by agar dilution method; format: functional; method in brief: as §1
Citrobacter freundii [33] = test: Antimicrobial activity against aac(6')-Ib-cr-positive Citrobacter freundii JN1T by agar dilution method; format: functional; method in brief: as §1
Klebsiella pneumoniae [34] = test: Antimicrobial activity against aac(6')-Ib-cr-positive Klebsiella pneumoniae JN132 harboring GyrA S83I, ParC S80I mutant, wild-type GyrB and qnrB genes by agar dilution method; format: functional; method in brief: as §2
Klebsiella pneumoniae [35] = test: Antimicrobial activity against aac(6')-Ib-cr-positive Klebsiella pneumoniae JN132T harboring qnrB gene by agar dilution method; format: functional; method in brief: as §3
Klebsiella pneumoniae [36] = test: Antimicrobial activity against aac(6')-Ib-cr-positive Klebsiella pneumoniae JN41 harboring GyrA S83I, ParC S80I mutant, wild-type GyrB and qnrB genes by agar dilution method; format: functional; method in brief: as §2
Klebsiella pneumoniae [37] = test: Antimicrobial activity against aac(6')-Ib-cr-positive Klebsiella pneumoniae JN41T harboring qnrB gene by agar dilution method; format: functional; method in brief: as §3
Citrobacter freundii [38] = test: Antimicrobial activity against aac(6')-Ib-cr-negative Citrobacter freundii JN64 harboring GyrA T83I, wild-type ParC, GyrB and qnrA genes by agar dilution method; format: functional; method in brief: as §1
Citrobacter freundii [39] = test: Antimicrobial activity against aac(6')-Ib-cr-negative Citrobacter freundii JN64T harboring qnrA gene by agar dilution method; format: functional; method in brief: as §1
Citrobacter freundii [40] = test: Antimicrobial activity against aac(6')-Ib-cr-positive Citrobacter freundii JS33 harboring GyrA T83I mutant, wild-type ParC, GyrB, qnrA and qnrB genes by agar dilution method; format: functional; method in brief: as §1
Citrobacter freundii [41] = test: Antimicrobial activity against aac(6')-Ib-cr-positive Citrobacter freundii JS33T harboring qnrA gene by agar dilution method; format: functional; method in brief: as §1

## NCC[C@H](O)C(=O)N[C@@H]1C[C@H](N)[C@@H](O[C@H]2O[C@H](CN)[C@@H](O)[C@H](O)[C@H]2O)[C@H](O)[C@H]1O[C@H]1O[C@H](CO)[C@@H](O)[C@H](N)[C@H]1O [AMIKACIN]
Escherichia coli [1]
  MIC: 4 µg/mL (≈ 6.83 µM)
Citrobacter freundii [2]
  MIC: 4 µg/mL (≈ 6.83 µM)
Citrobacter freundii [3]
  MIC: 4 µg/mL (≈ 6.83 µM)
Enterobacter cloacae [4]
  MIC: 2 µg/mL (≈ 3.42 µM)
Enterobacter cloacae [5]
  MIC: 2 µg/mL (≈ 3.42 µM)
Klebsiella pneumoniae [6]
  MIC: 2 µg/mL (≈ 3.42 µM)
Klebsiella pneumoniae [7]
  MIC: 2 µg/mL (≈ 3.42 µM)
Klebsiella pneumoniae [8]
  MIC: 64 µg/mL (≈ 109 µM)
Klebsiella pneumoniae [9]
  MIC: 32 µg/mL (≈ 54.6 µM)
Citrobacter freundii [10]
  MIC: 4 µg/mL (≈ 6.83 µM)
Citrobacter freundii [11]
  MIC: 4 µg/mL (≈ 6.83 µM)
Enterobacter cloacae [12]
  MIC: 16 µg/mL (≈ 27.3 µM)
Enterobacter cloacae [13]
  MIC: 16 µg/mL (≈ 27.3 µM)
Klebsiella pneumoniae [14]
  MIC: 2 µg/mL (≈ 3.42 µM)
Klebsiella pneumoniae [15]
  MIC: 2 µg/mL (≈ 3.42 µM)
Escherichia coli [16]
  MIC: 1 µg/mL (≈ 1.71 µM)
Escherichia coli [17]
  MIC: 8 µg/mL (≈ 13.7 µM)
Escherichia coli [18]
  MIC: 4 µg/mL (≈ 6.83 µM)
Escherichia coli [19]
  MIC: 2 µg/mL (≈ 3.42 µM)
Enterobacter cloacae [20]
  MIC: 2 µg/mL (≈ 3.42 µM)
Enterobacter cloacae [21]
  MIC: 2 µg/mL (≈ 3.42 µM)
Enterobacter cloacae [22]
  MIC: > 256 µg/mL
Enterobacter cloacae [23]
  MIC: 64 µg/mL (≈ 109 µM)
Enterobacter cloacae [24]
  MIC: 32 µg/mL (≈ 54.6 µM)
Enterobacter cloacae [25]
  MIC: 16 µg/mL (≈ 27.3 µM)
Klebsiella pneumoniae [26]
  MIC: 8 µg/mL (≈ 13.7 µM)
Klebsiella pneumoniae [27]
  MIC: 4 µg/mL (≈ 6.83 µM)
Enterobacter cloacae [28]
  MIC: 1 µg/mL (≈ 1.71 µM)
Enterobacter cloacae [29]
  MIC: 1 µg/mL (≈ 1.71 µM)
Enterobacter cloacae [30]
  MIC: > 256 µg/mL
Enterobacter cloacae [31]
  MIC: > 256 µg/mL
Citrobacter freundii [32]
  MIC: 4 µg/mL (≈ 6.83 µM)
Citrobacter freundii [33]
  MIC: 2 µg/mL (≈ 3.42 µM)
Klebsiella pneumoniae [34]
  MIC: 64 µg/mL (≈ 109 µM)
Klebsiella pneumoniae [35]
  MIC: 64 µg/mL (≈ 109 µM)
Klebsiella pneumoniae [36]
  MIC: 4 µg/mL (≈ 6.83 µM)
Klebsiella pneumoniae [37]
  MIC: 4 µg/mL (≈ 6.83 µM)
Citrobacter freundii [38]
  MIC: > 256 µg/mL
Citrobacter freundii [39]
  MIC: > 256 µg/mL
Citrobacter freundii [40]
  MIC: 4 µg/mL (≈ 6.83 µM)
Citrobacter freundii [41]
  MIC: 4 µg/mL (≈ 6.83 µM)
